MrgX1 PAM = human MrgX1 positive allosteric modulation, primary screen; MrgX1-HEK293, Fluo-4 calcium flux, FDSS; active compounds read high; B-score at 10 µM; 310,000 compounds, 0.63% hits; AID 588675;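 active = plate-corrected calcium response at least 3 library SD above typical, normal starting fluorescence, not activating the receptor alone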;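 note: compound read alongside a low EC10 to EC30 dose of BAM8-22 agonist; peak minus trough fluorescence over baseline measured at the second addition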
Target sequence (Q96LB2 whole entry, looked up): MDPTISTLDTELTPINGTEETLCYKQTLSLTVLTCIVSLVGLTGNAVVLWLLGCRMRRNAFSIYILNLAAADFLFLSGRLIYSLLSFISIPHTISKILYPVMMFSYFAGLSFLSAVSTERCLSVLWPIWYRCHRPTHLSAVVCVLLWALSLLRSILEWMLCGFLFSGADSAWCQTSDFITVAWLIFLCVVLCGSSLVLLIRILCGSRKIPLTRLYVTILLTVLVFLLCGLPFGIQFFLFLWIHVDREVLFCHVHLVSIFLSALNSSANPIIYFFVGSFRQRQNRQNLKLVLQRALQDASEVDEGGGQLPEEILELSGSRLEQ
RGS4 pot = RGS4 potentiation or activation | B-score at 10 µM | 310,000 compounds, 0.92% hits | HEK293 M3R/inducible RGS4, carbachol calcium flux Fluo4; active compounds read low;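 active = B-score of the integrated calcium signal more than 4 SD below the library mean, with starting fluorescence not abnormally high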;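 note: negative B-score means reduced calcium response which marks RGS4 activation or potentiation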
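Detection: kinetic calcium fluorescence imaging with Fluo4-AM dye, 2 µM / Material: HEK293 cells with stable M3R and inducible RGS4 / Schedule: recording 10 s baseline at 1 Hz, 100 s post-agonist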
MrgX1 antagonist = human MrgX1 receptor antagonism, primary screen; Q96LB2; MRGX1-HEK293 calcium flux, Fluo-4, BAM8-22 antagonism; active compounds read low; 310,000 compounds, 1.3% hits; AID 588676; B-score at 10 µM;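 active = calcium-response B-score plate-corrected more than 3 library SD below zero, starting fluorescence within 5 deviations, no agonist response on first addition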;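 note: peak minus trough fluorescence over baseline after final BAM8-22 challenge near maximal dose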
RGS4 inh = human RGS4 inhibition; P49798; HEK293 M3R/RGS4 inducible, Fluo-4 calcium flux; active compounds read high; triggered by carbachol at its EC20; B-score at 10 µM; 310,000 compounds, 0.45% hits; AID 463165;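 active = B-score, a plate-corrected calcium signal, over three deviations above library mean, with baseline fluorescence within five deviations of library mean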;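 note: RGS4 expression induced by doxycycline in cells with stable M3 receptor; B-score is computed from the integrated fluorescence ratio over baseline after carbachol; higher B-score means a larger calcium signal and so more RGS4 inhibition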
Target sequence (P49798 whole entry, looked up): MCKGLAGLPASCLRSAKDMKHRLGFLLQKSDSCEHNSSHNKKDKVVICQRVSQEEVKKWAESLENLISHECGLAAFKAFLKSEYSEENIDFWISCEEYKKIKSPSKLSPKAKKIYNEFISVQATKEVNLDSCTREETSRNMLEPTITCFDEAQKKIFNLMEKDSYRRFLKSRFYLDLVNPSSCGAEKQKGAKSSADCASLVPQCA
Kir21 block = blocks the mouse Kir2.1 inward-rectifier potassium channel | HEK293-Kir2.1, FluxOR thallium flux fluorescence; active compounds read low | B-score at 10 µM | 310,000 compounds, 0.85% hits | AID 1672;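 active = fluorescence ratio B-score at or below minus 3 SD of library scores, with starting-brightness B-score within 2 SD, cut at about -4.2 in these data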;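 note: channel flux triggered by added potassium and thallium sulfate stimulus; B-score of peak minus minimum fluorescence over baseline after thallium stimulus; more negative B-score means stronger Kir2.1 block with less thallium influx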
MrgX1 ag = agonists of human MrgX1 receptor. 310,000 compounds, 0.44% hits. MrgX1-HEK293 cells, Fluo-4 calcium fluorescence, agonist mode; active compounds read high. B-score at 10 µM;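 active = calcium response B-score plate-corrected fluorescence ratio at least 3 library SD, with starting fluorescence B-score inside 5 SD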
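System: HEK293 cells stably expressing human MrgX1 receptor; Dosing: test compound in the initial addition of three; Schedule: overnight plating, then 30 min 37 °C plus 30 min room-temperature dye loading; Detection: kinetic calcium dye fluorescence, Fluo-4 NW; Controls: per-plate positive and negative controls for Z′ factor.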
MrgX1 antag conf = reconfirmed antagonist of human MrgX1 receptor signaling; shares compounds with MrgX1 antagonist; 2,300 compounds, 19% hits; remaining BAM8-22 calcium response % of control (active compounds read low), % at 10 µM; MrgX1-HEK293, BAM8-22 calcium flux, Fluo-4; active compounds read low;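 active = remaining agonist calcium response no higher than 100% minus 3 SD of agonist-only control wells, with starting fluorescence near control levels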;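 note: agonist BAM8-22 given at a near maximal EC90 to ECmax level; peak minus minimum fluorescence divided by baseline after agonist addition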
HEK293 Ca flux = activity in parental HEK293 cells lacking MrgX1; shares compounds with MrgX1 antagonist; Fluo-4 calcium fluorescence, FDSS; fluorescence ratio F(max-min)/F0 at 10 µM; 4,000 compounds, 2% hits;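 active = duplicate-averaged calcium fluorescence ratio at least three times the standard deviation of buffer wells, a nonspecific response in parental cells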
HEK293 Ca counter = counter-screen for MrgX1 allosteric activators: effect in parental HEK293 cells | shares compounds with MrgX1 antagonist | parental HEK293 calcium flux, Fluo-4 fluorescence ratio; active compounds read high | fluorescence ratio F(max-min)/F0 at 10 µM | 4,000 compounds, 0.4% hits | AID 624114;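 active = calcium fluorescence ratio, averaged over duplicates, at least 3 SD of the buffer-well ratio, meaning a nonspecific response in receptor-free cells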;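 note: untransfected parental HEK293 lacking MrgX1 used as counterscreen for MrgX1 allosteric activators; fluorescence change taken during the second addition on a kinetic imager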
HEK293 Ca cntr2 = MrgX1 activator counter-screen hit in parental HEK293 cells | fluorescence ratio F(max-min)/F0 at 10 µM | Fluo-4 calcium fluorescence (FDSS); active compounds read high | shares compounds with MrgX1 antagonist | AID 624115 | 4,000 compounds, 8.7% hits;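 active = calcium fluorescence ratio at least three times the spread of buffer wells, meaning a non-specific response in parental cells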
Active calls of the source: *; i = inactive; nt = not tested or not shown. The list is not random: actives were taken first. Their share in the collection is about 4.1%.

SMILES | MrgX1 PAM | RGS4 pot | MrgX1 antagonist | RGS4 inh | Kir21 block | MrgX1 ag | MrgX1 antag conf | HEK293 Ca flux | HEK293 Ca counter | HEK293 Ca cntr2
CC(C)NC(NC(=O)Cc1ccccc1)C(Cl)(Cl)Cl (centres undefined) | i | i | i | i | 0.67 | i | nt | nt | nt | nt
O=C(NCCS(=O)(=O)NC1CCCC1)c1ccc(F)cc1 | i | i | -4.9* | i | 0.7 | i | i | i | i | i
O=C(NNC(=O)c1ccc2ccccc2c1O)Nc1ccc(F)cc1 | i | i | i | i | -0.67 | i | nt | nt | nt | nt
CC(C)OCCCNc1ncnc2c1[nH]c1ccccc12 | i | i | -8.4* | i | 0.14 | i | 52%* | i | i | i
CC(=O)c1ccc(Nc2ccc([N+](=O)[O-])c3nonc23)cc1 | i | i | i | i | 2.4 | i | nt | nt | nt | nt
Cc1cc(C(=O)OCC(=O)N2CCN(c3ccccc3)CC2)c2ccccc2n1 | i | i | -5.5* | i | -0.04 | i | i | i | i | i
c1ccc(COc2ccc(OCCn3cncn3)cc2)cc1 | i | i | -5.9* | i | 3 | i | i | i | i | i
CC(C)(C)n1nc2c(c1NC(=O)c1ccc(F)c(F)c1)CS(=O)(=O)C2 | i | i | i | i | 0.08 | i | nt | nt | nt | nt
Cc1ccc2c(c1)/C(=C/c1ccco1)C(=O)N2 | i | i | i | i | -0.09 | i | nt | nt | nt | nt
CCOc1ccc(C(=O)CCC(=O)Nc2ccc(C)cn2)cc1 | i | i | -5.7* | i | -1.3 | i | 81%* | i | i | i
CC(O)Cc1nsc(NC(=O)c2ccc(Br)o2)n1 (centres undefined) | i | i | i | i | -0.34 | i | nt | nt | nt | nt
CCc1ccc(NC(=O)C2CC=CCC2C(=O)O)cc1 (centres undefined) | i | i | i | i | -0.44 | i | nt | nt | nt | nt
O=[N+]([O-])c1c(Nc2ccc(O)cc2)cc(Cl)c2nonc12 | i | i | -15* | i | -6.5* | i | 16%* | i | i | i
COC(=O)[C@]1(C)N[C@H](c2ccc(SC3CCCCC3)cc2)[C@@H]2C(=O)N(C)C(=O)[C@@H]21 | i | i | -7.9* | i | -0.75 | i | i | i | i | i
C=CCn1c(C)cc(C(=O)CSc2nc3ccccc3[nH]2)c1C | i | i | -6.7* | i | -0.15 | i | 71%* | i | i | i
COCCN1Cc2cccc(C(=O)Nc3ccc(C)cc3)c2C1=O | i | i | -7.6* | i | -1.5 | i | 81%* | i | i | i
COC(=O)c1ccc(CSc2nc(C)nc3sc(C)c(C)c23)o1 | i | i | -7.4* | i | 0.14 | i | i | i | i | i
Cc1ccc(S(=O)(=O)N(CC(=O)N=Nc2c(O)[nH]c3ccccc23)c2cccc(C)c2)cc1 | i | i | i | i | 0.63 | i | nt | nt | nt | nt
CCOC(=O)C1CCN(C(=O)CCCN2C(=O)c3ccccc3C2=O)CC1 | i | i | -10* | i | -0.16 | i | i | i | i | i
O=C(/C=C/c1ccccc1)c1c[nH]c2ccccc12 | i | i | i | i | 0 | i | nt | nt | nt | nt
COc1ccc(C2N(c3ccc(F)cc3)C(=O)C3CCCN32)cc1 (centres undefined) | i | i | -6.3* | i | 0.6 | i | i | i | i | i
Cc1ccc2c(c1)nnn2C1CCN(CC(=O)NCCc2nc3ccccc3[nH]2)CC1 | i | i | i | i | 0.02 | i | nt | nt | nt | nt
Cc1ccc(NCc2ccccc2F)cc1 | i | i | -5.9* | i | -1.1 | i | i | i | i | i
COc1cc(-c2nc3ccccn3c2N)ccc1O | i | i | i | i | -1.6 | i | nt | nt | nt | nt
C[C@]12CCC[C@H](O1)c1c(cc3c(c1O)C(=O)c1c(O)cc(O)cc1C3=O)O2 | i | i | -7.6* | i | 0.05 | i | i | 0.64* | i | i
SMILES | MrgX1 PAM | RGS4 pot | MrgX1 antagonist | RGS4 inh | Kir21 block | MrgX1 ag | MrgX1 antag conf | HEK293 Ca flux | HEK293 Ca counter | HEK293 Ca cntr2
COCCN1C(=O)C(=O)/C(=C(/O)c2ccc(C)cc2)C1c1ccccn1 (centres undefined) | i | i | -7.7* | i | 0.22 | i | i | i | i | i
COc1ccc(-c2nnn(CC#N)n2)cc1OC | i | nt | i | nt | nt | i | nt | nt | nt | nt
S=C(NC1CCCC1)N1CCN(c2ncccn2)CC1 | i | i | i | i | 0.76 | i | nt | nt | nt | nt
CO/N=C(/COc1ccc(F)cc1)c1ccc(OC)cc1 | i | i | i | i | 0.91 | i | nt | nt | nt | nt
CC1(C)CC(=O)C=C(NCCO)C1 | i | i | -4.7* | i | 1.9 | i | i | i | i | i
CCc1ccccc1S(=O)(=O)c1c(C)cc(C)nc1Cl | i | i | -5* | i | -3.5 | i | i | i | i | i
COc1ccc(N(C)S(=O)(=O)c2c(C)noc2C)c(OC)c1 | i | i | i | i | -1.5 | i | nt | nt | nt | nt
COc1cc(CNC2CCCCCC2)cc(OC)c1O | i | i | i | i | -0.28 | i | nt | nt | nt | nt
Cc1cc(NCc2ccco2)n2ncnc2n1 | i | i | -7.1* | i | -1.2 | i | i | i | i | i
COc1ccc(Cn2c(C)ccc2C)cc1 | i | i | -6.3* | i | -0.51 | i | i | i | i | i
Cc1ccc(C(=O)N/C(=C\c2ccc(F)cc2)C(=O)NCCCn2ccnc2)cc1 | i | i | i | i | -1.5 | i | nt | nt | nt | nt
Nc1nonc1-c1noc(N2CCCCC2)n1 | i | i | -5.5* | i | 0.24 | i | 85%* | i | i | i
CCNC(=S)NCc1ccco1 | i | i | -6.2* | i | -1.1 | i | i | i | i | i
